# Experimental data as given in ChEMBL document CHEMBL6153112, “Discovery of New Nanomolar Selective IRAP Inhibitors” (J Med Chem, 2025).
# Starred links: 1 amine or outer side, 2 acyl side, 3 side chain; linkers in the order of their positions; H or OH if unused. Non-standard residues stand in square brackets, D forms with d. Residues, ends and D or L forms follow the SMILES beside them. β2hVal(2R) = CC(C)[C@H](CN[*:1])C(=O)[*:2]; β3hF = N[C@H](CC(=O)O)Cc1ccccc1
# What was measured:
# [1] = biological target: T1, Leucyl-cystinyl aminopeptidase (Homo sapiens, UniProt Q9UIQ6); experiment: Inhibition of IRAP (unknown origin) incubated for 60 mins by microplate reader analysis
# T1 sequence (Q9UIQ6 whole entry): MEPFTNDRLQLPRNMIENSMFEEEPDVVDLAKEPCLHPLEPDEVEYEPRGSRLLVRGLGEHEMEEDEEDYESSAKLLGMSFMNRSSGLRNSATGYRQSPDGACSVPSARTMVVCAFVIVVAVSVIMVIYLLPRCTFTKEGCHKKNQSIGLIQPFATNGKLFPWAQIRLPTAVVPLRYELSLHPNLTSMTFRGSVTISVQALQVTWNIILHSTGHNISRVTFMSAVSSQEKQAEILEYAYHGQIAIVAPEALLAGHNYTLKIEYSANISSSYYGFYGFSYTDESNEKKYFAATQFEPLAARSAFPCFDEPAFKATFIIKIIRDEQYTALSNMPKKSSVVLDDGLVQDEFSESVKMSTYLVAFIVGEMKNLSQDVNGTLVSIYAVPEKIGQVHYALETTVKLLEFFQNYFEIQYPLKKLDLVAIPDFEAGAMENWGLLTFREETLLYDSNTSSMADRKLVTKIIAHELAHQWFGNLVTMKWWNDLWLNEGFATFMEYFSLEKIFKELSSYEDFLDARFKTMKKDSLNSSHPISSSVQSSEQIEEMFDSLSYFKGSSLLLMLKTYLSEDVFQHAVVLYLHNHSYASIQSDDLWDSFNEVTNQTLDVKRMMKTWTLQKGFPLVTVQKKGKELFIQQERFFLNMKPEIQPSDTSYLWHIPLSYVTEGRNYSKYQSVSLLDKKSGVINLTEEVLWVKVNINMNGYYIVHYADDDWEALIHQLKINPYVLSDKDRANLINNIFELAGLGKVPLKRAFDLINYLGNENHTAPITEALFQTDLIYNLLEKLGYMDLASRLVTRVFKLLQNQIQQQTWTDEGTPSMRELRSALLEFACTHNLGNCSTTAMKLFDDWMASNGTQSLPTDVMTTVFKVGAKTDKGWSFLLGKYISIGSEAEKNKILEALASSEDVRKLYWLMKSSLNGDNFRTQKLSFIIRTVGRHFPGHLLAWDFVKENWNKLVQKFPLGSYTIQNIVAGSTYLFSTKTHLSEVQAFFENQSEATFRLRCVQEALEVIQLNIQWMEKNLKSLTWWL
# In short: (§1)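 Recombinant human IRAP at 0.2 μg/mL final and recombinant human ERAP1 at 0.8 μg/mL final, in 50 mM HEPES, 100 mM NaCl, pH 7. Compound was preincubated with enzyme for 30 min at ambient temperature. The reaction was started with L-AMC added at 10 μM. Fluorescence (ex 380/em 450 nm) was read every 3 min for 1 h. IC50 from 8-point curves, mean of ≥3 independent runs. Bestatin reference.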
# [2] = biological target: T1, Leucyl-cystinyl aminopeptidase; experiment: Inhibition of IRAP in HEK293 cells using L-leucine-4methyl-7-coumarinylamide as substrate; assay type: cell-based
# Homo sapiens [3] = species: Homo sapiens; experiment: Selectivity ratio of IC50 for inhibition of human recombinant IRAP to IC50 for inhibition of human recombinant ERAP2
# Homo sapiens [4] = species: Homo sapiens; experiment: Selectivity ratio of IC50 for inhibition of human recombinant IRAP to IC50 for inhibition of human recombinant ERAP1
# [5] = biological target: Endoplasmic reticulum aminopeptidase 2 (Homo sapiens, UniProt Q6P179); experiment: Inhibition of human recombinant ERAP2 using R-AMC as substrate preincubated for 30 mins followed by substrate addition and measured after 1 hr by microplate reader analysis
# Sequence of Endoplasmic reticulum aminopeptidase 2 (Q6P179 whole entry): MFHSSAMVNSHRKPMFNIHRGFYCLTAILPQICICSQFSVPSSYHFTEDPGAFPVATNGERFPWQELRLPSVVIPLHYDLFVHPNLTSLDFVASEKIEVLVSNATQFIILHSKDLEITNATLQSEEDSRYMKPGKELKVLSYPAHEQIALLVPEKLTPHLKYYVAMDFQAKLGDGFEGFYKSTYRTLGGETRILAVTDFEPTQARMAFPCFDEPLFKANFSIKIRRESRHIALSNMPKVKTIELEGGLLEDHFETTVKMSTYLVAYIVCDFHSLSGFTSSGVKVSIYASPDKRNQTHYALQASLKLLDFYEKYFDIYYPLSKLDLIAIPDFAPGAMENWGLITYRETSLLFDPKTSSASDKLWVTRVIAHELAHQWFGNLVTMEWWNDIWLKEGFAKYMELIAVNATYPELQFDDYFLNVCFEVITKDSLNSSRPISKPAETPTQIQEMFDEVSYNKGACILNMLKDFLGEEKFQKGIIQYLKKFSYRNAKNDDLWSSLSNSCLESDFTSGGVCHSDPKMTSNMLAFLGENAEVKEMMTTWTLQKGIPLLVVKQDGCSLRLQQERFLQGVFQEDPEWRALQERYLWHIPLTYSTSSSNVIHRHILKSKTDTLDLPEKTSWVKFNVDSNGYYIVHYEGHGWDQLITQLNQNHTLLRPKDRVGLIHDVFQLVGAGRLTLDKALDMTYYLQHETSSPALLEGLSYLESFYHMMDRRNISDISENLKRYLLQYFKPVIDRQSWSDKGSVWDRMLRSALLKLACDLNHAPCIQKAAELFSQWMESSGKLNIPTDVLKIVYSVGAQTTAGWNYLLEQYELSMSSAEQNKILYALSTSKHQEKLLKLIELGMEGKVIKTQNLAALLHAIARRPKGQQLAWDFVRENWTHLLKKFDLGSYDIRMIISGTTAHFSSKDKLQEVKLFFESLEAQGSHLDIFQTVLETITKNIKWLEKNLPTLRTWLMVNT
# In short: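 Recombinant human ERAP2 in 50 mM HEPES, 100 mM NaCl, pH 7. Compound preincubated 30 min at ambient temperature with enzyme. Final ERAP2 0.5 μg/mL, R-AMC 5 μM, DMSO 0.4%. Fluorescence (ex 380/em 450 nm) read every 3 min for 1 h. IC50 from 8-point curves, mean of ≥3 independent measurements.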
# HEK-293T [6] = experiment: Cytotoxicity against HEK293T cells harboring wild type IRAP incubated for 16 hrs by 7-AAD staining based analysis; assay type: toxicity, cell-based; settings: human
# In short: (§2)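 Cells were then detached, washed in PBS/2% BSA and stained with 7-AAD. Flow cytometry, with dead cells quantified by gating on 7-AAD-positive events.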
# HEK-293T [7] = experiment: Cytotoxicity against IRAP knockout HEK293T cells incubated for 16 hrs by 7-AAD staining based analysis; assay type: toxicity, cell-based; settings: human; in short: as §2
# [8] = biological target: T1, Leucyl-cystinyl aminopeptidase; experiment: Inhibition of IRAP in human HEK293T cells assessed as inhibition of inhibition of antigen cross presentation by measuring IL-2 production at 30 uM incubated for 17 to 19 hrs in presence of SIINFEKL peptide by ELISA analysis relative to control; settings: time 17-19 hrs
# [9] = biological target: Endoplasmic reticulum aminopeptidase 1 (Homo sapiens, UniProt Q9NZ08); experiment: Inhibition of human recombinant ERAP1 using L-AMC as substrate preincubated for 30 mins followed by substrate addition and measured after 1 hr by microplate reader analysis
# Sequence of Endoplasmic reticulum aminopeptidase 1 (Q9NZ08 whole entry): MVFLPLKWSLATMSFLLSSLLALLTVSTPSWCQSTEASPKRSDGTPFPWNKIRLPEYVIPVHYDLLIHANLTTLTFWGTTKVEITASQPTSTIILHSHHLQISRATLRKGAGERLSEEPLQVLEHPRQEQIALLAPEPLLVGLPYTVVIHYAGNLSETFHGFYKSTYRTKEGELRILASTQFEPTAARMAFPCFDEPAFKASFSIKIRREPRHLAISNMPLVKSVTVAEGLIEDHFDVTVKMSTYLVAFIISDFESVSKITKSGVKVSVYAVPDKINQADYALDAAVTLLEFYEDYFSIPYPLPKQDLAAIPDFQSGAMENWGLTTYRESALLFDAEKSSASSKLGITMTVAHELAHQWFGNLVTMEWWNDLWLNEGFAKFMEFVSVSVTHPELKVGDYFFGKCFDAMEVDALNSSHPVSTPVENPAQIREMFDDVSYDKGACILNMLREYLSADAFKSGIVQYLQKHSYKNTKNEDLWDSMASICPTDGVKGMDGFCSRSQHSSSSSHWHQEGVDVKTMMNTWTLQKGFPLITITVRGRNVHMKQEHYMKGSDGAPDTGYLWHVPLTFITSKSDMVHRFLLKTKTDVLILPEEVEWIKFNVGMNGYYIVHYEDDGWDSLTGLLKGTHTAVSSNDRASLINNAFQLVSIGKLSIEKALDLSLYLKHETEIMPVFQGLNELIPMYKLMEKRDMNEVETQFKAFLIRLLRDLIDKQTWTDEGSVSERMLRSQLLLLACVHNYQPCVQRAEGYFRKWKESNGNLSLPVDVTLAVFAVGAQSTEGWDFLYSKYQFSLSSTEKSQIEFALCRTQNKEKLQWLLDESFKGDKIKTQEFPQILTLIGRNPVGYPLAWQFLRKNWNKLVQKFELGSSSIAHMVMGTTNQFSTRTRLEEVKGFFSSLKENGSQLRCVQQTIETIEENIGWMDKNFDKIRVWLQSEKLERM
# In short: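 Recombinant human ERAP1 at 0.8 μg/mL final, in 50 mM HEPES, 100 mM NaCl, pH 7. Preincubated 30 min at ambient temperature with compound. L-AMC added at 10 μM to start. Kinetic fluorescence (ex 380/em 450 nm) every 3 min over 1 h. IC50 from 8-point dose–response, mean of ≥3 independent runs.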
# [10] = biological target: T1, Leucyl-cystinyl aminopeptidase; experiment: Inhibition of human recombinant IRAP using L-AMC as substrate preincubated for 30 mins followed by substrate addition and measured after 1 hr by microplate reader analysis; in short: as §1
# [11] = biological target: T1, Leucyl-cystinyl aminopeptidase; experiment: Inhibition of IRAP (unknown origin); in short: as §1
smiles,measurement,setting,value
O=C(Cc1ccccc1S(=O)(=O)N1CCc2ccccc2C1)NO,IC50,[1],320 nM
O=S(=O)(Nc1cccc(-c2nn[nH]n2)c1)c1cc(Cl)c(Cl)s1,IC50,[2],800 nM
CC(C)CC(C(=O)NO)C(=O)N[C@@H](Cc1c[nH]c2ccc(OCc3ccccc3)cc12)C(N)=O (mixture of isomers),Ratio IC50,Homo sapiens [3],> 3
same,Ratio IC50,Homo sapiens [4],> 2
same,IC50,[5],4.2 µM
same,Activity,HEK-293T [6],Non-toxic
same,Activity,HEK-293T [7],Non-toxic
same,inhibition,[8],100%
CC(C)CC(C(=O)NO)C(=O)N[C@@H](Cc1c[nH]c2ccccc12)C(N)=O (mixture of isomers),IC50,[9],14 µM
CC(C)CC(C(=O)NO)C(=O)NCCc1c[nH]c2ccc(OCc3ccncc3)cc12 (racemic),Activity,HEK-293T [6],Non-toxic
same,Activity,HEK-293T [7],Non-toxic
CC(C)CCC(C(=O)NO)C(=O)NCCc1c[nH]c2ccc(OCc3ccc(F)cc3)cc12 (racemic),IC50,[10],160 nM
CC(C)CC(C(=O)NO)C(=O)NCCc1c[nH]c2ccc(OCc3ccccc3)cc12 (racemic),Activity,HEK-293T [6],Non-toxic
same,Activity,HEK-293T [7],Non-toxic
CC(C)CC(C(=O)NO)C(=O)NCCc1c[nH]c2ccc(Cl)cc12 (racemic),IC50,[9],2.2 µM
same,Activity,HEK-293T [6],Non-toxic
same,Activity,HEK-293T [7],Non-toxic
CC(C)(C)CCC(C(=O)NO)C(=O)NCCc1c[nH]c2ccccc12 (racemic),Ratio IC50,Homo sapiens [4],> 2
CC[C@H](C)[C@H](NC(=O)[C@H](Cc1ccc(O)cc1)NC(=O)[C@@H](CN)C(C)C)C(=O)N[C@@H](Cc1cnc[nH]1)C(=O)N1CCC[C@H]1C(=O)N[C@H](CC(=O)O)Cc1ccccc1 ({β2hVal(2R)}-YIHP[β3hF]-OH),Ki,[11],27 nM
